Experimental data from ChEMBL document CHEMBL1157043, “An eco-friendly synthesis and antimicrobial activities of dihydro-2H-benzo- and naphtho-1,3-oxazine derivatives” (Eur J Med Chem, 2010).
In brackets after ≈: the same amount, converted by molar mass.

Columns and labels:
[1] = tested on: Trichophyton mentagrophytes; assay: Antimicrobial activity against Trichophyton mentagrophytes after 72 to 96 hrs
Pseudomonas aeruginosa = assay: Antimicrobial activity against Pseudomonas aeruginosa after 24 hrs; assay type: functional
In short: (§1)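 NCCLS microdilution in Mueller Hinton broth. Strains were grown 24 h on nutrient agar at 37 °C, suspended at about 1.0–2.0 × 10^7 cells/mL (McFarland-matched) in saline with 0.05% Tween 20, then diluted 100 µL into 10 mL medium. Compounds were taken from a 1 mg/mL DMSO stock as twofold dilutions, top final 50 µg/mL. Incubation was 35 °C in a moist, dark chamber, and MIC was read spectrophotometrically at 24 h.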

Escherichia coli = assay: Antimicrobial activity against Escherichia coli after 24 hrs; assay type: functional
In short: as §1

Sporothrix schenckii = assay: Antimicrobial activity against Sporothrix schenckii after 24 hrs; assay type: functional
In short: (§2)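 Broth microdilution per NCCLS guidelines in MOPS-buffered RPMI 1640. Starting inoculum was 1-5 × 10^3 cfu/mL, and plates were incubated at 35 °C. MIC was read spectrophotometrically at 492 nm after 24–48 h for yeasts and 72–96 h for mycelial fungi.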

Cryptococcus neoformans = assay: Antimicrobial activity against Cryptococcus neoformans after 24 hrs; assay type: functional
In short: as §2

Candida albicans = assay: Antimicrobial activity against Candida albicans after 24 hrs; assay type: functional
In short: as §2

Aspergillus fumigatus = assay: Antimicrobial activity against Aspergillus fumigatus after 72 to 96 hrs
Staphylococcus aureus = assay: Antimicrobial activity against Staphylococcus aureus after 24 hrs; assay type: functional
In short: as §1

Klebsiella pneumoniae = assay: Antimicrobial activity against Klebsiella pneumoniae after 24 hrs; assay type: functional
In short: as §1

Candida parapsilosis = assay: Antimicrobial activity against Candida parapsilosis ATCC 22019 after 24 hrs; assay type: functional; details: Lodderomyces parapsilosis, ATCC 22019, 24 h
In short: as §2

Compound | MIC [1] | MIC (Pseudomonas aeruginosa) | MIC (Escherichia coli) | MIC (Sporothrix schenckii) | MIC (Cryptococcus neoformans) | MIC (Candida albicans) | MIC (Aspergillus fumigatus) | MIC (Staphylococcus aureus) | MIC (Klebsiella pneumoniae) | MIC (Candida parapsilosis)
c1ccc(CN2COc3ccc4ccccc4c3C2)cc1 | 50 mg/L (≈ 182 µM) | > 50 mg/L | > 50 mg/L | 50 mg/L (≈ 182 µM) | > 50 mg/L | > 50 mg/L | > 50 mg/L | > 50 mg/L | > 50 mg/L | > 50 mg/L
Cc1cccc2c1OCN(c1ccccc1)C2 | 25 mg/L (≈ 111 µM) | > 50 mg/L | 25 mg/L (≈ 111 µM) | 25 mg/L (≈ 111 µM) | > 50 mg/L | 50 mg/L (≈ 222 µM) | 50 mg/L (≈ 222 µM) | 50 mg/L (≈ 222 µM) | > 50 mg/L | 50 mg/L (≈ 222 µM)
OC(Cn1cncn1)(Cn1cncn1)c1ccc(F)cc1F [FLUCONAZOLE] | 1 mg/L (≈ 3.27 µM) |  |  | 2 mg/L (≈ 6.53 µM) | 1 mg/L (≈ 3.27 µM) | 0.5 mg/L (≈ 1.63 µM) | 2 mg/L (≈ 6.53 µM) |  |  | 1 mg/L (≈ 3.27 µM)
Fc1ccc(N2COc3ccc4ccccc4c3C2)cc1 | 25 mg/L (≈ 89.5 µM) | 50 mg/L (≈ 179 µM) | > 50 mg/L | 50 mg/L (≈ 179 µM) | 50 mg/L (≈ 179 µM) | > 50 mg/L | > 50 mg/L | > 50 mg/L | 50 mg/L (≈ 179 µM) | > 50 mg/L
Cc1ccc2c(c1)CN(c1ccccc1)CO2 | 25 mg/L (≈ 111 µM) | > 50 mg/L | 25 mg/L (≈ 111 µM) | 12.5 mg/L (≈ 55.5 µM) | > 50 mg/L | > 50 mg/L | 50 mg/L (≈ 222 µM) | 50 mg/L (≈ 222 µM) | 50 mg/L (≈ 222 µM) | 50 mg/L (≈ 222 µM)
CCCCN1COc2ccccc2C1 | 50 mg/L (≈ 261 µM) | > 50 mg/L | 50 mg/L (≈ 261 µM) | 50 mg/L (≈ 261 µM) | > 50 mg/L | > 50 mg/L | > 50 mg/L | > 50 mg/L | > 50 mg/L | > 50 mg/L
Cc1ccc(N2COc3ccc(Cl)cc3C2)cc1 | 12.5 mg/L (≈ 48.1 µM) | > 50 mg/L | 6.25 mg/L (≈ 24.1 µM) | 6.25 mg/L (≈ 24.1 µM) | 50 mg/L (≈ 193 µM) | 25 mg/L (≈ 96.3 µM) | 25 mg/L (≈ 96.3 µM) | 12.5 mg/L (≈ 48.1 µM) | 25 mg/L (≈ 96.3 µM) | 25 mg/L (≈ 96.3 µM)
Clc1ccc(N2COc3ccc4ccccc4c3C2)c(Cl)c1 | 50 mg/L (≈ 151 µM) | > 50 mg/L | > 50 mg/L | > 50 mg/L | > 50 mg/L | > 50 mg/L | > 50 mg/L | > 50 mg/L | > 50 mg/L | > 50 mg/L
CCCCN1COc2ccc3ccccc3c2C1 | 25 mg/L (≈ 104 µM) | > 50 mg/L | > 50 mg/L | 50 mg/L (≈ 207 µM) | 50 mg/L (≈ 207 µM) | > 50 mg/L | > 50 mg/L | > 50 mg/L | > 50 mg/L | > 50 mg/L
Cc1ccc2c(c1)CN(CCN1COc3ccc(C)cc3C1)CO2 | 25 mg/L (≈ 77.1 µM) | > 50 mg/L | > 50 mg/L | 12.5 mg/L (≈ 38.5 µM) | 50 mg/L (≈ 154 µM) | 50 mg/L (≈ 154 µM) | 50 mg/L (≈ 154 µM) | > 50 mg/L | > 50 mg/L | 50 mg/L (≈ 154 µM)
Cc1ccc2c(c1)CN(c1ccccc1Cl)CO2 | 12.5 mg/L (≈ 48.1 µM) | 50 mg/L (≈ 193 µM) | 50 mg/L (≈ 193 µM) | 12.5 mg/L (≈ 48.1 µM) | 25 mg/L (≈ 96.3 µM) | 50 mg/L (≈ 193 µM) | 50 mg/L (≈ 193 µM) | > 50 mg/L | > 50 mg/L | 50 mg/L (≈ 193 µM)
Clc1ccc(N2COc3ccc4ccccc4c3C2)cc1 | 25 mg/L (≈ 84.5 µM) | 50 mg/L (≈ 169 µM) | > 50 mg/L | 50 mg/L (≈ 169 µM) | 50 mg/L (≈ 169 µM) | > 50 mg/L | > 50 mg/L | > 50 mg/L | 50 mg/L (≈ 169 µM) | > 50 mg/L
c1ccc2c3c(ccc2c1)OCN(C1CCCCC1)C3 | 25 mg/L (≈ 93.5 µM) | > 50 mg/L | > 50 mg/L | 50 mg/L (≈ 187 µM) | 50 mg/L (≈ 187 µM) | 50 mg/L (≈ 187 µM) | > 50 mg/L | > 50 mg/L | > 50 mg/L | > 50 mg/L
c1ccc(N2COc3ccc4ccccc4c3C2)cc1 | > 50 mg/L | 50 mg/L (≈ 191 µM) | 50 mg/L (≈ 191 µM) | 25 mg/L (≈ 95.7 µM) | > 50 mg/L | 50 mg/L (≈ 191 µM) | > 50 mg/L | > 50 mg/L | > 50 mg/L | > 50 mg/L
c1ccc(N2COc3ccccc3C2)cc1 | 25 mg/L (≈ 118 µM) | > 50 mg/L | 50 mg/L (≈ 237 µM) | 25 mg/L (≈ 118 µM) | > 50 mg/L | > 50 mg/L | 50 mg/L (≈ 237 µM) | > 50 mg/L | > 50 mg/L | 50 mg/L (≈ 237 µM)
CC(=O)N1CCN(c2ccc(OCC3COC(Cn4ccnc4)(c4ccc(Cl)cc4Cl)O3)cc2)CC1 (stereo not given) [KETOCONAZOLE] | 4 mg/L (≈ 7.53 µM) |  |  | 0.031 mg/L (≈ 0.0583 µM) | 0.001 mg/L (≈ 0.00188 µM) | 0.002 mg/L (≈ 0.00376 µM) | 2 mg/L (≈ 3.76 µM) |  |  | 0.031 mg/L (≈ 0.0583 µM)
Cc1ccc(N2COc3ccc(C)cc3C2)cc1 | 12.5 mg/L (≈ 52.2 µM) | > 50 mg/L | 25 mg/L (≈ 104 µM) | 12.5 mg/L (≈ 52.2 µM) | 50 mg/L (≈ 209 µM) | 50 mg/L (≈ 209 µM) | 50 mg/L (≈ 209 µM) | 25 mg/L (≈ 104 µM) | 50 mg/L (≈ 209 µM) | 50 mg/L (≈ 209 µM)
c1ccc(N2COc3c(ccc4ccccc34)C2)cc1 | > 50 mg/L | > 50 mg/L | > 50 mg/L | > 50 mg/L | > 50 mg/L | > 50 mg/L | > 50 mg/L | > 50 mg/L | > 50 mg/L | > 50 mg/L
GENTAMICIN |  | 0.78 mg/L | 0.78 mg/L |  |  |  |  | 0.39 mg/L | 0.78 mg/L | 
Clc1cc(Cl)c(N2COc3ccc4ccccc4c3C2)c(Cl)c1 | 50 mg/L (≈ 137 µM) | > 50 mg/L | > 50 mg/L | > 50 mg/L | > 50 mg/L | > 50 mg/L | > 50 mg/L | > 50 mg/L | > 50 mg/L | > 50 mg/L
c1ccc2c(c1)CN(C1CCCCC1)CO2 | 50 mg/L (≈ 230 µM) | > 50 mg/L | > 50 mg/L | > 50 mg/L | > 50 mg/L | > 50 mg/L | > 50 mg/L | > 50 mg/L | > 50 mg/L | > 50 mg/L
CC1(C)S[C@@H]2[C@H](NC(=O)[C@H](N)c3ccccc3)C(=O)N2[C@H]1C(=O)O [AMPICILLIN] |  | 50 mg/L (≈ 143 µM) | 50 mg/L (≈ 143 µM) |  |  |  |  | 0.19 mg/L (≈ 0.544 µM) | 0.39 mg/L (≈ 1.12 µM) | 
CCCCN1COc2ccc(Cl)cc2C1 | 50 mg/L (≈ 222 µM) | > 50 mg/L | > 50 mg/L | 25 mg/L (≈ 111 µM) | > 50 mg/L | > 50 mg/L | > 50 mg/L | > 50 mg/L | > 50 mg/L | > 50 mg/L
